Laboratory results taken from PubChem BioAssay AID624175 (Southern Research Specialized Biocontainment Screening …, 2012).
Calls of active or inactive are those of the source.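 Rule for the calls: active = inhibition of 30% or more at any tested concentration; inactive = the rest.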

Biological target: Leucine aminopeptidase (Plasmodium falciparum (isolate 3D7)) (UniProt Q8IL11)
Assay: PFM17LAP inhibitors, dose response, selectivity assay for PFM18AAP inhibitor project, biochemical, QFRET, H-Leu-NHMec substrate, set 3 (AID 624175)
Settings: recombinant PfM17LAP, H-Leu-NHMec fluorogenic cleavage
How it was run: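 Material: Recombinant PfM17LAP enzyme | Times: 90 min reaction, room temperature | Measured by: Fluorescence, ex 370 / em 460 nm | Read-out: Percent inhibition vs controls, IC50 by four-parameter fit, fixed bounds 0–100 | Control set: Full reaction wells as high control, enzyme-free background wells as low control | Repeats: Each concentration tested in triplicate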

Sequence of Leucine aminopeptidase (Plasmodium falciparum (isolate 3D7)) (Q8IL11 whole entry, looked up): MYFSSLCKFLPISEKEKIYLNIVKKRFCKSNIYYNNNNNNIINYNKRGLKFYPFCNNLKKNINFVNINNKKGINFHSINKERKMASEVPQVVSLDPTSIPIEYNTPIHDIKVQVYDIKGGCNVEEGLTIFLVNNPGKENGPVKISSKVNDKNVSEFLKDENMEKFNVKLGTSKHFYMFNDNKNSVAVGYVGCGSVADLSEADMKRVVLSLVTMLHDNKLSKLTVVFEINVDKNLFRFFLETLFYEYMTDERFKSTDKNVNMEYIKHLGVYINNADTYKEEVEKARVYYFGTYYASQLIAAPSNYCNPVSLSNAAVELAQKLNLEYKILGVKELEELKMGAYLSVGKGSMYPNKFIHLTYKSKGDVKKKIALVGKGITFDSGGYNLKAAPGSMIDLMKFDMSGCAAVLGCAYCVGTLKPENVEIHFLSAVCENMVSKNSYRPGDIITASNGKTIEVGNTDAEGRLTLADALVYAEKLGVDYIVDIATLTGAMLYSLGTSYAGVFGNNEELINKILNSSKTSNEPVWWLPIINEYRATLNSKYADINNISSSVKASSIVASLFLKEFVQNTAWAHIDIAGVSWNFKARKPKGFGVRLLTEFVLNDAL

| IC50 [µM] | inhibition (at 100 µM (top of the series)) | SMILES | further results |
| --- | --- | --- | --- |
| 34.6 |  | CN(CCc1ccc(O)c(O)c1)c1ccnc2c(F)cccc12 |  |
|  | inactive | Nc1c2ccccc2nc2ccccc12 |  |
|  | inactive | COc1cc(Br)c(CCNc2ccnc3ccccc23)cc1OC |  |
| 47.4 |  | Cc1cc(N(C)CCc2ccc(O)c(O)c2)c2ccccc2n1 |  |
| 35.3 |  | Oc1cccc(CCNc2ccnc3ccccc23)c1O |  |
|  | inactive | CN(CCCc1ccc(O)c(O)c1)c1c2ccccc2nc2ccccc12 |  |
| 30.3 |  | Oc1ccc(C2CCN(c3ccnc4ccccc34)C2)cc1O (centres undefined) |  |
| 38.4 |  | Oc1ccc(C2CCN(c3ccnc4ccccc34)CC2)cc1O |  |
|  | inactive | COc1ccc(C2CCN(c3ccnc4ccccc34)C2)cc1OC (centres undefined) |  |
| 35.7 |  | Oc1ccc(CCNc2ccnc3c(F)cccc23)cc1O |  |
| 30.4 |  | CN(CCc1ccc(O)c(O)c1)c1ncnc2ccccc12 |  |
| 57.6 |  | CN(CCCc1ccc(O)c(O)c1)c1ccnc2ccccc12 |  |
| 55.1 |  | Cc1cccc2c(N(C)CCc3ccc(O)c(O)c3)ccnc12 |  |
| 56 |  | Oc1ccc(CCCNc2c3c(nc4ccccc24)CCCC3)cc1O |  |
| 101 |  | CC(C)(CNc1ccnc2ccccc12)c1ccc(O)c(O)c1 |  |
| 53.2 |  | Oc1ccc(C2CCCN(c3ccnc4ccccc34)C2)cc1O (centres undefined) |  |
| 76.5 |  | CC(Cc1ccc(O)c(O)c1)Nc1ccnc2ccccc12 (centres undefined) |  |
| 65.3 |  | Cc1cccc2c(NCCc3ccc(O)c(O)c3)ccnc12 |  |
| 73.4 |  | Oc1ccc(CCNc2ccnc3cc(Cl)ccc23)cc1O |  |
|  | inactive | CN(CCc1ccc(O)c(O)c1)c1c2ccccc2nc2ccccc12 |  |
|  | inactive | COc1ccc(C2CCN(c3ccnc4ccccc34)CC2)cc1OC |  |
| 44 |  | CN(CCc1ccc(O)c(O)c1)c1ccnc2cc(Cl)ccc12 |  |

Second part, the molecule before the results:

| SMILES | IC50 [µM] | inhibition (at 100 µM (top of the series)) | further results |
| --- | --- | --- | --- |
| CCOc1ccc2nccc(N(C)CCc3ccc(OC)c(OC)c3)c2c1 |  | inactive |  |
| COc1ccc(CCNc2ccnc3c(C)cccc23)cc1OC |  | inactive |  |
| CCN(CCc1ccc(OC)c(OC)c1)c1c2ccccc2nc2ccccc12 |  | inactive |  |
| COc1ccc(CCN(C)c2ccnc3cc(Cl)ccc23)cc1OC |  | inactive |  |
| COc1cc(Br)c(CCNc2c3c(nc4ccccc24)CCCC3)cc1OC |  | inactive |  |
| COc1ccc(CCCN(C)c2c3ccccc3nc3ccccc23)cc1OC |  | inactive |  |
| CCN(CC)Cc1cc(Nc2ccnc3cc(Cl)ccc23)ccc1O |  |  | inhibition (at 50 µM (top of the series)): inactive |
| COc1cc(Br)c(CCNc2c3ccccc3nc3ccccc23)cc1OC |  | inactive |  |
| COc1ccc(CCCNc2c3c(nc4ccccc24)CCCC3)cc1OC |  | inactive |  |
| COc1ccc(CCNc2ncnc3ccccc23)cc1OC |  | inactive |  |
| COc1ccc(CCN(C)c2cc(C)nc3ccccc23)cc1OC |  | inactive |  |
| COc1ccc(CCN(C)c2ccnc3c(F)cccc23)cc1OC |  | inactive |  |
| COc1ccc(CCNC(=O)c2cc(C)ccc2N)cc1OC |  | inactive |  |
| COc1ccc(CCN(C)c2c3ccccc3nc3ccccc23)cc1OC |  | inactive |  |
| COc1ccc(CCN(C)c2ccnc3c(C)cccc23)cc1OC |  | inactive |  |
| Clc1c2c(nc3ccccc13)CCCC2 |  | inactive |  |
| COc1ccc(CCNc2c3c(nc4ccc(C)cc24)CCCC3)cc1OC |  | inactive |  |
| COc1ccc(CCNc2ccnc3c(F)cccc23)cc1OC |  | inactive |  |
| COc1ccc(CCNc2cc(C)nc3ccccc23)cc1OC |  | inactive |  |
| CCOc1ccc2nccc(NCCc3ccc(OC)c(OC)c3)c2c1 |  | inactive |  |
| COc1ccc(CCNc2ccnc3cc(Cl)ccc23)cc1OC |  | inactive |  |
| COc1ccc(CCN(C)c2ncnc3ccccc23)cc1OC |  | inactive |  |
